From ChEMBL document CHEMBL4732076, “Design, synthesis and bioevaluation of inhibitors targeting HSP90-CDC37 protein-protein interaction based on a hydrophobic core” (Eur J Med Chem, 2021)
pIC50: −log10 of the molar value. Activity calls are given as the source filed them. The rule behind the calls is not given here.

How the values were obtained:
HCT-116 [1] = experiment: Antiproliferative activity against human HCT-116 cells assessed as reduction in cell viability incubated for 72 hrs by MTT assay; format: functional, cell-based; conditions: for pIC50: Homo sapiens, HCT-116, 72 h, read-out: IC50
Procedure, shortened: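 HCT116 cells in RPMI 1640 with 10% FBS, 37 °C, 5% CO2. Seeded at 3000–5000 cells/well and left 24 h, then exposed to serial compound dilutions for 72 h. Proliferation read by MTT kit using the standard protocol.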

Heat shock protein HSP90 [2] = molecular target: T1, Heat shock protein HSP90 (Homo sapiens, UniProt P07900+P08238); experiment: Binding affinity to recombinant human N-terminal truncated HSP90 (9 to 236 residues) expressed in Escherichia coli BL21 (DE3) assessed as on rate constant by biolayer interferometry assay
Heat shock protein HSP90 [3] = molecular target: T1, Heat shock protein HSP90; experiment: Binding affinity to recombinant human N-terminal truncated HSP90 (9 to 236 residues) expressed in Escherichia coli BL21 (DE3) assessed as dissociation rate constant by biolayer interferometry assay
Heat shock protein HSP90 [4] = molecular target: T1, Heat shock protein HSP90; experiment: Binding affinity to recombinant human N-terminal truncated HSP90 (9 to 236 residues) expressed in Escherichia coli BL21 (DE3) assessed as off rate constant by biolayer interferometry assay
Heat shock protein HSP90 [5] = molecular target: T1, Heat shock protein HSP90; experiment: Inhibition of HSP90 (unknown origin) at 100 uM measured after 1.5 hrs in presence of ATP by spectrophotometry relative to control; format: protein assay
HCT-116 [6] = experiment: Inhibition of HSP90/CDC37 interaction in human HCT-116 cells for 12 hrs by immunoprecipitation based Western blot analysis; format: cell-based; conditions: dose 1-10 µM
Procedure, shortened: (§1)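 HCT116 cells at ~90% confluence given compound (0, 1, 5, 10 μM) or DMSO for 12 h. Lysed 1 h on ice in RIPA buffer (50 mM Tris, 150 mM NaCl, 1% NP-40, protease inhibitors, pH 7.4), then spun 15 min at 4 °C. HSP90 immunoprecipitated with protein A/G magnetic beads over 3 h. Beads washed five times; blots probed for HSP90, CDC37 and CDK4.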

HCT-116 [7] = experiment: Antitumor activity against human HCT-116 cells xenografted in BALB/c mouse assessed as reduction in tumor volume administered orally for 37 days and measured on day 37; format: functional; conditions: dose 10-20 mg/kg, time 37.0 day
Procedure, shortened: (§2)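 HCT116 cells (1×10^7) mixed 3:1 with Matrigel and injected into the flank of 6-week-old BALB/c nude mice, randomized into groups. Dosing started at mean tumor volume 125 mm³: daily oral doses of 10 or 20 mg/kg in 0.9% saline with 5% DMSO, for 37 days. Tumor volume measured daily by calipers as length×width²/2; body weight recorded every 1–4 days. n = 6, mean ± SD.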

HCT-116 [8] = experiment: Inhibition of HSP90/CDC37 interaction in human HCT-116 cells assessed as downregulation of Cyclin D1 at 1 to 10 uM incubated for 12 hrs by Western blot analysis; conditions: dose 1-10 µM
Mus musculus [9] = experiment: In vivo inhibition of HSP90/[…] interaction in BALB/c mouse xenografted with human HCT-116 cells assessed as reduction in CDK4 level administered orally for 37 days and measured on day 37 by […] immunohistochemistry analysis; format: functional, organism-based; conditions: dose 10-20 mg/kg, time 37.0 day
HCT-116 [10] = experiment: Inhibition of HSP90/CDC37 interaction in human HCT-116 cells assessed as upregulation of p21/p27 at 1 to 10 uM incubated for 12 hrs by Western blot analysis; conditions: dose 1-10 µM
HCT-116 [11] = experiment: Inhibition of HSP90/CDC37 interaction in human HCT-116 cells assessed as downregulation of HSP70 at 1 to 10 uM incubated for 12 hrs by Western blot analysis; conditions: dose 1-10 µM
HCT-116 [12] = experiment: Induction of cell cycle arrest in human HCT-116 cells assessed as increase in accumulation at G0/G1 phase at 1 to 10 uM incubated for 24 hrs by propidium iodide staining based flow cytometric analysis; format: functional; conditions: dose 1-10 µM
Procedure, shortened: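 HCT116 cells exposed to 0, 1, 5 and 10 μM compound for 24 h. Fixed in 75% ethanol overnight at 4 °C, treated with RNase I (50 μg/mL) in PBS for 30 min at 37 °C, then stained with propidium iodide (50 μg/mL) for 15 min. Cell-cycle phases measured by flow cytometry.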

Heat shock protein HSP90 [13] = molecular target: T1, Heat shock protein HSP90; experiment: Binding affinity to HSP90 in human HCT-116 cells assessed as increase in thermal stability at 5 uM incubated for 12 hrs at 35 to 65 degC by […]; format: cell-based
Procedure, shortened: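 HCT116 cells at ~90% confluence treated with 5 μM compound or DMSO for 12 h, then washed and resuspended in PBS. Aliquots heated 3 min across 35–65 °C, freeze-thawed three times in liquid nitrogen and centrifuged. Soluble HSP90 and CDC37 detected by Western blot. Three independent experiments.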

HCT-116 [14] = experiment: Inhibition of HSP90/CDC37 interaction in human HCT-116 cells assessed as downregulation of CDK6 incubated for 12 hrs by Western blot analysis; format: cell-based; conditions: dose 1-10 µM
Procedure, shortened: (§3)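 HCT116 cells treated with 0, 1, 5 and 10 μM compound for 12 h. Whole-cell levels of HSP90, HSP70, CDC37, CDK4, CDK6, cyclin D1, p21 and p27 measured by Western blot, with β-actin as loading control. Three independent experiments.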

HCT-116 [15] = experiment: Antitumor activity against human HCT-116 cells xenografted in BALB/c mouse assessed as reduction in tumor at 10 to 20 mg/kg, po administered for 37 days and measured on day 37 by H and E staining based immunohistochemistry analysis; format: functional, organism-based; conditions: dose 10-20 mg/kg, time 37.0 day
HCT-116 [16] = experiment: Inhibition of HSP90/CDC37 interaction in human HCT-116 cells assessed as downregulation of CDK4 incubated for 12 hrs by Western blot analysis; format: cell-based; conditions: dose 1-10 µM; procedure, shortened: as §3
[17] = Toxicity in BALB/c mouse xenografted with human HCT-116 cells assessed as effect on body weight at 10 to 20 mg/kg, po administered and observed for 37 days; format: organism-based; conditions: in vivo, 888 h, dose 10-20 mg/kg, time 37 day; procedure, shortened: as §2
HCT-116 [18] = experiment: Inhibition of HSP90/CDC37 interaction in human HCT-116 cells assessed as reduction in CDK4 expression at 1 to 10 uM incubated for 12 hrs by immunoprecipitation based Western blot analysis; format: cell-based; conditions: dose 1-10 µM; procedure, shortened: as §1
Mus musculus [19] = experiment: In vivo inhibition of HSP90/[…] interaction in BALB/c mouse xenografted with human HCT-116 cells assessed as reduction in CDK4 level at 20 mg/kg, po administered for 37 days and measured on day 37 by […] immunohistochemistry analysis; format: functional, organism-based; conditions: time 37.0 day
HCT-116 [20] = experiment: Antitumor activity against human HCT-116 cells xenografted in BALB/c mouse assessed as reduction in tumor volume at 20 mg/kg, po administered for 37 days and measured on day 37; format: functional, organism-based; conditions: time 37.0 day; procedure, shortened: as §2
[21] = Toxicity in BALB/c mouse xenografted with human HCT-116 cells assessed as effect on body weight at 20 mg/kg, po administered and observed for 37 days; format: organism-based; conditions: in vivo, 888 h, time 37 day; procedure, shortened: as §2

SMILES | pIC50 (HCT-116 [1]) | K (Heat shock protein HSP90 [2]) | Kd (Heat shock protein HSP90 [3]) | K (Heat shock protein HSP90 [4]) | other results
CCCc1ccc(S(=O)(=O)Nc2ccc(Nc3ccnc(N4CCNCC4)n3)cc2)cc1.Cl | 4.71 | 3.17 10^3(1/Ms) | 11.5 µM | 0.0366 s⁻¹ | –
O=S(=O)(Nc1ccc(Nc2ccnc(N3CCNCC3)n2)cc1)c1cccs1 | < 4.70 | inactive | – | inactive | –
Cl.O=S(=O)(Nc1ccc(Nc2ccnc(N3CCNCC3)n2)cc1)c1ccc(-c2ccccc2)cc1 | 4.86 | 6.1 10^3(1/Ms) | 18.4 µM | 0.112 s⁻¹ | –
O=S(=O)(Nc1ccc(Nc2ccnc(N3CCNCC3)n2)cc1)c1ccc(OCc2ccccc2)cc1 | 5.15 | inactive | – | inactive | –
O=S(=O)(Nc1ccc(Nc2ccnc(N3CCNCC3)n2)cc1)c1ccc(Oc2ccccc2)cc1 | < 4.70 | inactive | – | inactive | –
O=S(=O)(Nc1ccc(Nc2ccnc(N3CCNCC3)n2)cc1)c1ccc(F)cc1 | < 4.70 | inactive | – | inactive | –
O=S(=O)(Nc1ccc(Nc2ccnc(N3CCNCC3)n2)cc1)c1ccc(Br)cc1 | 5.87 | inactive | – | inactive | –
CCOC(=O)c1ccc(S(=O)(=O)Nc2ccc(Nc3ccnc(N4CCNCC4)n3)cc2)cc1.Cl | 4.79 | 3.55 10^4/Ms | 5.13 µM | 0.182 s⁻¹ | –
O=S(=O)(Nc1ccc(Nc2ccnc(N3CCNCC3)n2)cc1)c1ccc(OC(F)(F)F)cc1 | < 4.70 | inactive | – | inactive | –
COc1cc(S(=O)(=O)Nc2ccc(Nc3ccnc(N4CCNCC4)n3)cc2)c(C)cc1C.Cl | < 4.30 | – | >= 20 uM | – | inhibition (Heat shock protein HSP90 [5]): 56%
Cl.O=S(=O)(Nc1ccc(Nc2ccnc(N3CCNCC3)n2)cc1)c1ccc2c(c1)CCC2 | 4.87 | 3.54 10^4/Ms | 9.52 µM | 0.337 s⁻¹ | –
Cc1ccc(S(=O)(=O)Nc2ccc(Nc3ccnc(N4CCNCC4)n3)cc2)cc1 | < 4.70 | inactive | – | inactive | –
Cc1c(C)c(S(=O)(=O)Nc2ccc(Nc3ccnc(N4CCNCC4)n3)cc2)c(C)c2c1OC(C)(C)C2.Cl | 5.20 | 2.03 10^4/Ms | 5.52 µM | 0.112 s⁻¹ | inhibition (HCT-116 [6]): Dose-dependent effect; Activity (HCT-116 [7]): Dose-dependent effect; inhibition (HCT-116 [8]): Active; inhibition (Mus musculus [9]): Dose-dependent effect; inhibition (HCT-116 [10]): Active; inhibition (HCT-116 [11]): inactive; Activity (HCT-116 [12]): Active; Activity (Heat shock protein HSP90 [13]): Active; inhibition (HCT-116 [14]): Dose-dependent effect; Activity (HCT-116 [15]): Active; inhibition (HCT-116 [16]): Dose-dependent effect; Activity [17]: Non-Toxic; inhibition (HCT-116 [18]): Active
CCc1ccc(S(=O)(=O)Nc2ccc(Nc3ccnc(N4CCNCC4)n3)cc2)cc1 | < 4.70 | inactive | – | inactive | –
CC(C)c1ccc(S(=O)(=O)Nc2ccc(Nc3ccnc(N4CCNCC4)n3)cc2)cc1.Cl | < 4.70 | – | > 100 µM | – | –
CCCCCc1ccc(S(=O)(=O)Nc2ccc(Nc3ccnc(N4CCNCC4)n3)cc2)cc1.Cl | 4.78 | – | > 100 µM | – | –
CC(C)c1cc(C(C)C)c(S(=O)(=O)Nc2ccc(Nc3ccnc(N4CCNCC4)n3)cc2)c(C(C)C)c1 | < 4.70 | inactive | – | inactive | –
CCCCc1ccc(S(=O)(=O)Nc2ccc(Nc3ccnc(N4CCNCC4)n3)cc2)cc1.Cl | 5.12 | 1.04 10^4/Ms | 11.6 µM | 0.121 s⁻¹ | –
Cl.Cn1cnc(S(=O)(=O)Nc2ccc(Nc3ccnc(N4CCNCC4)n3)cc2)c1 | – | inactive | – | inactive | IC50 (HCT-116 [1]; hct-116): Not Active
Cl.O=S(=O)(Nc1ccc(Nc2ccnc(N3CCNCC3)n2)cc1)c1ccc2c(c1)CCO2 | 5.24 | 3.02 10^3(1/Ms) | 10.6 µM | 0.0321 s⁻¹ | –
O=S(=O)(Nc1ccc(Nc2ccnc(N3CCNCC3)n2)cc1)c1ccc(Cl)cc1 | 4.95 | inactive | – | inactive | –
N#Cc1ccc(S(=O)(=O)Nc2ccc(Nc3ccnc(N4CCNCC4)n3)cc2)cc1 | < 4.70 | inactive | – | inactive | –
Cc1cc(C)c(S(=O)(=O)N(CC(=O)O)c2ccc(Nc3ccnc(N4CCNCC4)n3)cc2)c(C)c1 | – | – | – | – | inhibition (Mus musculus [19]): Active; Activity (HCT-116 [20]): Active; Activity [21]: Non-Toxic
